Here are results for two molecules from ChEMBL document CHEMBL4706601, “The endocannabinoid system dual-target ligand N-cycloheptyl-1,2-dihydro-5-bromo-1-(4-fluorobenzyl)-6-methyl-2-oxo-pyridine-3-carboxamide improves disease severity in a mouse model of multiple sclerosis” (Eur J Med Chem, 2020).

Structures are written as SMILES. pEC50: −log10 of the molar value. Calls of active or inactive are those of the source. No cut-off for these calls is given here.

The term Emax denotes the maximal effect, on the per cent scale that the assay sets. By pEC50 is commonly meant the EC50 on a negative log10 scale, so that one unit is a factor of ten.

Assay [1] concerns the target Cannabinoid receptor 1 (Rattus norvegicus) (UniProt P20272). The assay is described as follows: Agonist activity at CB1R in Sprague-Dawley rat hippocampal synaptosomes assessed as inhibition of 4-AP evoked glutamate release at 1 uM preincubated for 8 mins followed by 4-AP addition by HPLC analysis. The class given is subcellular. As to conditions: Hippocampus. In short, it runs like this: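 Rat (male Sprague Dawley, 200-250 g) hippocampal synaptosomes from Percoll gradient, superfused at 37 °C (0.5 ml/min); 4-AP 600 μM for 2 min. Compounds and antagonists (SR141716A, SR144528, 1 μM) added 8 min before 4-AP and kept during it; basal effects tested by 2-min exposure alone. Endogenous glutamate by HPLC as pmol/mg protein; overflow = stimulated minus basal in control chambers; n = 3–9, triplicate.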

Assay [2] concerns the target Cannabinoid receptor 2 (Mus musculus) (UniProt P47936). The assay is described as follows: Agonist activity at CB2R in LPS induced mouse BV2 cells assessed as reduction in IL-6 secretion at 10 uM preincubated with CB2R antagonist, SR144528 for 15 mins followed by compound additon for 30 mins after LPS stimulation for 4 hrs by ELISA. As to conditions: BV-2, time 270.0 min. The class given is cell-based. The method, boiled down: (§1)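 BV-2 murine microglia grown in high-glucose DMEM with 10% FBS. Treatments in FBS-free medium: test agonist 10 μM for 30 min, then LPS 5 μg/ml for 4 h; SR144528 10 μM given 15 min before agonist. DMSO ≤0.1% final. Medium spun 10 min at 1000×g; IL-1β, IL-6, IL-10 quantified by ELISA; three independent experiments in duplicate.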

Assay [3] has the same target. Put plainly: Agonist activity at CB2R in LPS induced mouse BV2 cells assessed as reduction in IL-1beta secretion at 10 uM preincubated with CB2R antagonist, SR144528 for 15 mins followed by compound additon for 30 mins after LPS stimulation for 4 hrs by ELISA. The assay is classed as cell-based. As to conditions: BV-2, time 270.0 min. In short, it runs like this:
as §1
Background: An ELISA detects its analyte on a solid surface through an enzyme-linked reagent.

Assay [4] shares this target. The assay is described as follows: Agonist activity at CB2R in LPS induced mouse BV2 cells assessed as increase in IL-10 secretion at 10 uM preincubated with CB2R antagonist, SR144528 for 15 mins followed by compound additon for 30 mins after LPS stimulation for 4 hrs by ELISA. The class given is cell-based. Particulars: BV-2, time 270.0 min. The method, boiled down:
as §1

For assay [5] the target is unchanged. Put plainly: Agonist activity at CB2R in LPS induced mouse BV2 cells assessed as increase in IL-10 secretion at 10 uM preincubated for 30 mins followed by LPS stimulation for 4 hrs by ELISA. The class given is cell-based. Particulars: BV-2, filed as agonist, time 270.0 min. In short, it runs like this: as §1
For assay [6], the system named is Mus musculus. Put plainly: Antinociceptive activity in CD-1 albino mouse model of oxaliplatin-induced neuropathic pain assessed as decrease in pain-related behaviour at 10 mg/kg, po pretreated with CB1R antagonist, SR141716A for 15 mins before compound addition treated on day 15 post oxaliplatin treatment and measured after 15 to 75 mins post dose by cold plate test. The class given is functional, organism-based. As to conditions: time 15-75 min. The method, boiled down:
(§2)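 Male CD-1 mice (22-25 g) given oxaliplatin 2.4 mg/kg i.p. in 5% glucose on days 1-2, 5-9, 12-14; tested day 15. Compound in 1% carboxymethylcellulose orally at 5, 10, 20, 50 mg/kg. Cold plate licking latency at 15, 30, 45, 60, 75 min post dose. Selective CB1R and CB2R antagonists co-tested. 16 mice per treatment across 2 sessions; one-way ANOVA with Bonferroni.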

The test system of assay [7] is Mus musculus. Put plainly: Antinociceptive activity in orally dosed CD-1 albino mouse model of oxaliplatin-induced neuropathic pain assessed as decrease in pain-related behaviour treated on day 15 post oxaliplatin treatment and measured after 15 to 75 mins post dose by cold plate test. The assay is classed as functional, organism-based. As to conditions: dose 5-50 mg/kg, time 15-75 min. The method, boiled down: as §2

Assay [8] deals with T1, Cannabinoid receptor 2 (Homo sapiens, UniProt P34972). The assay is described as follows: Non-competitive antagonist activity at human CB2R expressed in CHO cell membranes assessed as N-cycloheptyl-1,2-dihydro-1-(4-fluorobenzyl)-6-methyl-2-oxo-5-phenyl-pyridine-3-carboxamide Emax at 300 nM preincubated with compound for 30 mins followed by GTPgammaS addition and measured after 90 mins by [35S]GTPgammaS assay (reference value: -49.9%). The assay is classed as functional. As to conditions: Membrane, filed as antagonist, time 120.0 min. In short, it runs like this: (§3)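 hCB2 membranes from stably transfected CHO cells (10 µg) pre-incubated 30 min with antagonist, then an inverse-agonist concentration series added. Buffer: 50 mM Tris-HCl, 3 mM MgCl2, 0.2 mM EDTA, 100 mM NaCl, 0.5% fatty-acid-free BSA, pH 7.4, with 10 µM GDP and 0.1 nM [35S]GTPγS. Incubated 90 min at 30 °C, then filtered. Non-specific binding measured with 10 µM GTPγS. Emax given with 95% CI; at least 3 experiments, each in triplicate.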

Assay [9] deals with T1, Cannabinoid receptor 2. The assay is described as follows: Non-competitive antagonist activity at human CB2R expressed in CHO cell membranes assessed as N-cycloheptyl-1,2-dihydro-1-(4-fluorobenzyl)-6-methyl-2-oxo-5-phenyl-pyridine-3-carboxamide Emax at 1000 nM preincubated with compound for 30 mins followed by GTPgammaS addition and measured after 90 mins by [35S]GTPgammaS assay (reference value: -49.9%). The class given is functional. As to conditions: Membrane, filed as antagonist, time 120.0 min. The method, boiled down:
as §3
(In general: GTPγS is a poorly hydrolysed GTP analogue; its binding reports G protein activation.)

Assay [10] has as its target T1, Cannabinoid receptor 2. Put plainly: Competitive antagonist activity at human CB2R expressed in CHO cell membranes assessed as N-cycloheptyl-1,2-dihydro-5-bromo-1-(4-fluoro benzyl)-6-methyl-2-oxo-pyridine-3-carboxamide Emax at 300 nM preincubated with compound for 30 mins followed by GTPgammaS addition and measured after 90 mins by [35S]GTPgammaS assay (reference value: 210%). The class given is functional. As to conditions: Membrane, filed as antagonist, time 120.0 min. The method, boiled down: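 hCB2 CHO membranes in GTPγS buffer (10 μM GDP, 0.1 nM [35S]GTPγS, pH 7.4) pre-incubated 30 min with antagonist at 300 nM or 1 µM, then agonist or inverse agonist concentration series, 90 min at 30 °C. EC50 and Emax reported with 95% CI; Schild analysis; controls CP55,940 100 nM and AM630 1 μM; ≥3 experiments in triplicate.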

Assay [11] has as its target T1, Cannabinoid receptor 2. The assay is described as follows: Non-competitive antagonist activity at human CB2R expressed in CHO cell membranes assessed as N-cycloheptyl-1,2-dihydro-1-(4-fluorobenzyl)-6-methyl-2-oxo-5-phenyl-pyridine-3-carboxamide Emax at 100 nM preincubated with compound for 30 mins followed by GTPgammaS addition and measured after 90 mins by [35S]GTPgammaS assay (reference value: -49.9%). As to conditions: Membrane, filed as antagonist, time 120.0 min. The class given is functional. The method, boiled down: as §3

The species entered for the next assay is Homo sapiens. Put plainly: Selectivity index, ratio of Ki for human CB1R expressed in CHO cell membranes to Ki for human CB2R expressed in CHO cell membranes. The assay is classed as cell-based.
Assay [12] addresses T1, Cannabinoid receptor 2. Put plainly: Antagonist activity at human CB2R expressed in CHO cell membranes preincubated for 30 mins followed by GTPgammaS addition and measured after 90 mins by [35S]GTPgammaS assay. The assay is classed as functional, Membrane. In short, it runs like this:
(§4)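 In-house CHO membranes expressing hCB1 or hCB2 (10 µg) in 50 mM Tris-HCl, 3 mM MgCl2, 0.2 mM EDTA, 100 mM NaCl, 0.5% fatty-acid-free BSA, pH 7.4, with 10 μM GDP and 0.1 nM [35S]GTPγS. Incubated 90 min at 30 °C; antagonist pre-incubated 30 min. Nonspecific binding with 10 μM GTPγS; bound label by filtration and counting; ≥3 experiments in triplicate.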

For the next assay, the target named is Cannabinoid receptor 1 (Homo sapiens, UniProt P21554). The assay is described as follows: Antagonist activity at human CB1R expressed in CHO cell membranes preincubated for 30 mins followed by GTPgammaS addition and measured after 90 mins by [35S]GTPgammaS assay. The class given is functional, Membrane. The method, boiled down: as §4
Chain of Cannabinoid receptor 1 (P21554 whole entry): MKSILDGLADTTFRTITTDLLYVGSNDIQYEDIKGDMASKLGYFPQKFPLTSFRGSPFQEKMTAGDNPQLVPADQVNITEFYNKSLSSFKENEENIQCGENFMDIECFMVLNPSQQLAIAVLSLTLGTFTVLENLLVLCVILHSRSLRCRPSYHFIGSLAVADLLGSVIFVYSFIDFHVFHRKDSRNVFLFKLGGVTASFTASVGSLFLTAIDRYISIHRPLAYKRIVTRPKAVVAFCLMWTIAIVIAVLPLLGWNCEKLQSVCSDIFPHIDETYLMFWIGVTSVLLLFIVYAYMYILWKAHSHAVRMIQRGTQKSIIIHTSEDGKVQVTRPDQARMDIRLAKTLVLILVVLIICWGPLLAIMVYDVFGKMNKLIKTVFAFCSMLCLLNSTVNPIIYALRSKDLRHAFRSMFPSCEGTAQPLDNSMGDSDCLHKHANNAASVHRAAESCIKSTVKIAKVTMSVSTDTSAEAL

Chain of Cannabinoid receptor 2 (Mus musculus) (P47936 whole entry): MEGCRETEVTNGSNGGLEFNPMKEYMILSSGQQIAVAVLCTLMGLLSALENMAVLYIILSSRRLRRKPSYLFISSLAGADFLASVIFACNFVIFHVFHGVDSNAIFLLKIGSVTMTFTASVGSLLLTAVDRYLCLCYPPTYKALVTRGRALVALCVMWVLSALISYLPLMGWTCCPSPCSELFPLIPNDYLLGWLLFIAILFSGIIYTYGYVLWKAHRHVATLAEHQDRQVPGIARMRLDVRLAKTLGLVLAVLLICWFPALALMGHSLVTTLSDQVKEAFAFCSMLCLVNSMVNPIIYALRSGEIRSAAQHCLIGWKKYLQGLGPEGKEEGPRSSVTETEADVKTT
T1 sequence (P34972 whole entry): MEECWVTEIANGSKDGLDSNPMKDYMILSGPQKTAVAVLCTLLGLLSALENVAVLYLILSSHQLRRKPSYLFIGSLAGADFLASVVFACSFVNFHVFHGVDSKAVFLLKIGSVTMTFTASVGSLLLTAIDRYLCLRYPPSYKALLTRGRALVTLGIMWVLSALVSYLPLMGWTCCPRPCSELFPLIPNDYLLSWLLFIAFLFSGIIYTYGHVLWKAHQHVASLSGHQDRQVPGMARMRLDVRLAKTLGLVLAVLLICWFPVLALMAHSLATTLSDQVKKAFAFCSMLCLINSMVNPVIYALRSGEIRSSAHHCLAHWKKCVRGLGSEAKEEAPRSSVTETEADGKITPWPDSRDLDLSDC
Chain of Cannabinoid receptor 1 (Rattus norvegicus) (P20272 whole entry, the tested form may be a part): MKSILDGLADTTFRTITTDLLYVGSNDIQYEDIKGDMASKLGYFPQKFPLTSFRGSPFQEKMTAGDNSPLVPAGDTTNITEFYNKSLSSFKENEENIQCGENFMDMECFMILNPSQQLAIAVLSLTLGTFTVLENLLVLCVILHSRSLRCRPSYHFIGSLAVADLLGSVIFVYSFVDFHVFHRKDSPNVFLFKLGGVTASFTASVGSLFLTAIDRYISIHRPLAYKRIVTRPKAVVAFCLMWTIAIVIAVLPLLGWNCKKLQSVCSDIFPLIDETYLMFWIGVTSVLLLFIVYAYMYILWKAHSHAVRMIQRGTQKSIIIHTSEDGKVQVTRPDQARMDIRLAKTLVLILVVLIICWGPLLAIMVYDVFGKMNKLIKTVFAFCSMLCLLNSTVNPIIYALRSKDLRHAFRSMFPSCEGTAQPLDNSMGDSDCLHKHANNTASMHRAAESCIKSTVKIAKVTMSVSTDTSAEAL

As to `Cc1c(Br)cc(C(=O)NC2CCCCCC2)c(=O)n1Cc1ccc(F)cc1`, the result (in assay [1]; in [2]; in assay [3]; in assay [4]; in the assay on Mus musculus [6]) was inactive. Also, the values for the Activity (in [5]; in the assay on Mus musculus [7]) were 484% and “Dose-dependent effect”, respectively.

As to `COc1ccc(-c2cc(C(=O)NC3CCCCCC3)c(=O)n(Cc3ccc(F)cc3)c2C)cc1`, the Emax on Cannabinoid receptor 2 [8] was -28.6%; at Cannabinoid receptor 2 [9] it was -24.9%; at Cannabinoid receptor 2 [10] it was 209%; on Cannabinoid receptor 2 [11], -36.3%. In the assay filed under Homo sapiens, the Ratio Ki came to 0.37. Moreover, the pEC50 was 6.77 at Cannabinoid receptor 2 [12] and 6.57 at Cannabinoid receptor 1.
